# Measured values published in ChEMBL document CHEMBL1133013, “Structure-activity relationships and pharmacokinetic analysis for a series of potent, systemically available biphenylsulfonamide matrix metalloproteinase inhibitors” (J Med Chem, 2000).
# What was measured:
# [1] = Cmax in rat plasma after single 5 mg/kg oral cassette gavage dose; assay type: ADME, organism-based; design: dose 5 mg/kg, route oral
# Procedure, shortened: (§1)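 Cassette of 5–7 compounds given together as one oral gavage, 5 mg/kg per compound, methyl cellulose suspension, 3 fasted male Wistar rats (80-90 days old). Heparinized plasma taken by jugular cannula predose to 48 h. LC-MS/MS with LLOQ 10 ng/mL. Noncompartmental analysis of individual rats: Cmax/tmax as observed, t1/2 = 0.693/λz, trapezoidal AUC(0-tldc) extrapolated to infinity.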
# [2] = Concentration in rat plasma 24 hours after single 5 mg/kg oral cassette gavage dose; assay type: ADME, organism-based; design: dose 5 mg/kg, route oral; conditions: read-out: C24
# [3] = Half life (t1/2) in rats following a single 5 mg/kg oral cassette gavage dose; assay type: ADME, organism-based; design: dose 5 mg/kg, route oral; conditions: rat, in vivo; procedure, shortened: as §1
# [4] = Pharmacokinetic parameters in rats following a single 5 mg/kg oral cassette gavage dose; assay type: ADME, organism-based; design: dose 5 mg/kg, route oral; conditions: rat, in vivo, read-out: AUC 0-infinity; procedure, shortened: as §1
# [5] = AUC in rats following a single 5 mg/kg oral cassette gavage dose; assay type: ADME, organism-based; design: dose 5 mg/kg, route oral; conditions: rat, plasma, read-out: AUC 0-tldc; procedure, shortened: as §1
# [6] = Time to maximal concentration (tmax) in rats following a single 5 mg/kg oral cassette gavage dose; assay type: ADME, organism-based; design: dose 5 mg/kg, route oral; conditions: rat, in vivo; procedure, shortened: as §1
# Stromelysin-1 = Stromelysin-1 (Homo sapiens, UniProt P08254); test: In vitro inhibition of recombinant human matrix metalloprotease-3 (MMP-3)
# Stromelysin-1, sequence (P08254 whole entry): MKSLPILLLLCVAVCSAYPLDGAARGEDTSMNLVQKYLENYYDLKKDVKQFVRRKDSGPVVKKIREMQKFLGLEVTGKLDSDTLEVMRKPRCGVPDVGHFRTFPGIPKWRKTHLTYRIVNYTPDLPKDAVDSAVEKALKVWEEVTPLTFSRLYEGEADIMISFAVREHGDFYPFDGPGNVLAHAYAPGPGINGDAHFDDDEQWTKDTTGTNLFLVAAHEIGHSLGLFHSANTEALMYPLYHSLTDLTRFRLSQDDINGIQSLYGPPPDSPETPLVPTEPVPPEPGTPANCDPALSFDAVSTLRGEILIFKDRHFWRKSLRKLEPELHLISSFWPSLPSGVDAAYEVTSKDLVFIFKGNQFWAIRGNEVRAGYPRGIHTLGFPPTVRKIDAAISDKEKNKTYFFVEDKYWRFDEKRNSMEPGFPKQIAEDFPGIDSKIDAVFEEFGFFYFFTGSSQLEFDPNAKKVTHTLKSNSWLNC
# [7] = target: Matrix metalloproteinase-9 (Homo sapiens, UniProt P14780); test: In vitro inhibition of matrix metalloprotease-9 (MMP-9)
# Matrix metalloproteinase-9, sequence (P14780 whole entry): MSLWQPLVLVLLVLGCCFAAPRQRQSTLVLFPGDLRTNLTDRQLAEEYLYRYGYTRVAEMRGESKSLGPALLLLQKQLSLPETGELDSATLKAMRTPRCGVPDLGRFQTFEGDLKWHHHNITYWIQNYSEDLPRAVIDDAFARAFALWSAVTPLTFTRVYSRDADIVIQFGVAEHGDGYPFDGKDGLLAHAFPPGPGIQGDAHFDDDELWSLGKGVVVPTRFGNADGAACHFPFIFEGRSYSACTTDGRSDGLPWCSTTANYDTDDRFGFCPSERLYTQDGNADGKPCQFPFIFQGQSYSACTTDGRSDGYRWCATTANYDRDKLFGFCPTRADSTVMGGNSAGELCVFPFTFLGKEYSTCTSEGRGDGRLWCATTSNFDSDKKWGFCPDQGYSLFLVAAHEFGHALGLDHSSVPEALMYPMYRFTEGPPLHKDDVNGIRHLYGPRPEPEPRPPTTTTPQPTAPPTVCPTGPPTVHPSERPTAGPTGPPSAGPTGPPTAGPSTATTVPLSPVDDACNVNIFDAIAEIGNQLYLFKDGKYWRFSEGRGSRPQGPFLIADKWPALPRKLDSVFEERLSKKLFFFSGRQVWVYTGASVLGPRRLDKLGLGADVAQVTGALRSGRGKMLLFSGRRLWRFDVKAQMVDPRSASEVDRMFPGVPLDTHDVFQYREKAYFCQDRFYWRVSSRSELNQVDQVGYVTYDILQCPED
# Matrilysin = target: T1, Matrilysin (Homo sapiens, UniProt P09237); test: In vitro inhibition of matrix metalloprotease-7 (MMP-7)
# T1 sequence (P09237 whole entry): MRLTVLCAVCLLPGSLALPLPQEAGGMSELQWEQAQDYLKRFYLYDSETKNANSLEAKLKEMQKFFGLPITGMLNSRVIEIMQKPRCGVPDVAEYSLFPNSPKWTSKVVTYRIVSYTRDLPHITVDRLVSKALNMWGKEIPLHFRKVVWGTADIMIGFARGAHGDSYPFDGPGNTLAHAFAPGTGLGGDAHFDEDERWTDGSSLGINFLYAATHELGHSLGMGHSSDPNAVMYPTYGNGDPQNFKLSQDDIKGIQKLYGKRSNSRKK
# Interstitial collagenase = target: T2, Interstitial collagenase (Homo sapiens, UniProt P03956); test: In vitro inhibition of human recombinant matrix metalloprotease-1 (MMP-1)
# T2 sequence (P03956 whole entry): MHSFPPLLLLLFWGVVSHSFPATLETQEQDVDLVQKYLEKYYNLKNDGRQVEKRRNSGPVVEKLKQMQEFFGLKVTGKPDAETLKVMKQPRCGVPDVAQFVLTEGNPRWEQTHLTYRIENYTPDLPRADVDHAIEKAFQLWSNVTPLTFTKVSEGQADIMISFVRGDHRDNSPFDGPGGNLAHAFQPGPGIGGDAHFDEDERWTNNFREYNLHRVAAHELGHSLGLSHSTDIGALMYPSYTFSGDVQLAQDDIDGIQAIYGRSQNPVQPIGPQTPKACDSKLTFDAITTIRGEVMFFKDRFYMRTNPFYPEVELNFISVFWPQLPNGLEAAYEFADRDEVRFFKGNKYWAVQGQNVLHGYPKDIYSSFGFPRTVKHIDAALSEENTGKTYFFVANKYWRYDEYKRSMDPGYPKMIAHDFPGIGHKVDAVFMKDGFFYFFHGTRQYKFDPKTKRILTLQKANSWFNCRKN
# [8] = target: 72 kDa type IV collagenase (Homo sapiens, UniProt P08253); test: In vitro inhibition of matrix metalloprotease-2 (MMP-2)
# 72 kDa type IV collagenase, sequence (P08253 whole entry): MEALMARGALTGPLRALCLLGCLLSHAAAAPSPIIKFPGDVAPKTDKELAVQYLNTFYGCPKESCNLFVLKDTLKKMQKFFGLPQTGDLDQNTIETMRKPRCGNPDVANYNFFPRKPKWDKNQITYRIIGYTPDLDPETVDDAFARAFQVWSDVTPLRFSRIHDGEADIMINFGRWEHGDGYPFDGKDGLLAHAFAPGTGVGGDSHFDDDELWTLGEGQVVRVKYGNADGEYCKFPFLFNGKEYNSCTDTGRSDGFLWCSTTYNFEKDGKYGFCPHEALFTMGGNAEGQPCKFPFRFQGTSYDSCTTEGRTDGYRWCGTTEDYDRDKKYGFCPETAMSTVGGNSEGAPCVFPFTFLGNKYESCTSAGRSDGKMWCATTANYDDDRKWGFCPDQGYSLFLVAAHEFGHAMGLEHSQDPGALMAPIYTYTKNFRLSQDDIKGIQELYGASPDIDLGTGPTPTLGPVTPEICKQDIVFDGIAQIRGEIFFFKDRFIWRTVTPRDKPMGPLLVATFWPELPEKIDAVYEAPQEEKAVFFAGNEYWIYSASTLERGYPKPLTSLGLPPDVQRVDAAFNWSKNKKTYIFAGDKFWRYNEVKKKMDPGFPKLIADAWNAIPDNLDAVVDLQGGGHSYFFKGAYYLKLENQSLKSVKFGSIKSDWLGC
# Collagenase 3 = Collagenase 3 (Homo sapiens, UniProt P45452)
SMILES,Cmax [1] [ng/mL],concentration at 24 h [2] [ng/mL],half-life [3] [min],AUC [4] [µg·h/mL],AUC [5] [µg·h/mL],Tmax [6] [h],IC50 (Stromelysin-1) [nM],IC50 [7] [µM],IC50 (Matrilysin) [µM],IC50 (Interstitial collagenase) [µM],IC50 [8] [nM],IC50 (Collagenase 3) [nM]
CC(C)[C@@H](NS(=O)(=O)c1ccc(-c2ccc(C#N)cc2)cc1)C(=O)O,12200,4490,768,277,256,1.33,5,3.8,19,14,7,53
CC(C)[C@@H](NS(=O)(=O)c1ccc(-c2ccc(Br)cc2)cc1)C(=O)NO,5930,10,407,5.86,5.73,0.33,5,0.018,0.14,0.11,1,2
CC(C)[C@H](NS(=O)(=O)c1ccc(-c2ccc(C#N)cc2)cc1)C(=O)O,17100,5480,750,363,289,2.67,6,59,7,18,33,37
CC(C)[C@H](NS(=O)(=O)c1ccc(-c2ccc(Br)cc2F)cc1)C(=O)O,28500,21300,7020,4040,1360,1.88,16,4.9,2.1,3.6,5,7
